From publication PMC3880631 (Journal of medicinal chemistry, 2013)

Legend:
[1] = target: HIV-1 RT DNA-dependent DNA polymerase activity (Human immunodeficiency virus type 1 group M subtype B, UniProt P03366); assay: DNA-dependent DNA polymerase assay; format: biochemical; conditions: read-out: inhibition of DNA-dependent DNA polymerase activity
[2] = system: HIV-1RF isolate; assay: in vitro; format: cell-based
[3] = system: selectively-mutated p51 thumb α-helix I variants (Lys275 – Arg286) of HIV-1 RT; format: biochemical; conditions: Supplementary Table S1
How it was run: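 Reconstituted p66/p51 RT with p51 thumb mutations (150 - 800 ng), pre-mixed with test compound in DMSO; 18-nt 3′-fluorescein RNA/5′-dabsyl DNA hybrid (250 nM final) added to start. […] Triplicates.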

Row | SMILES | inhibition at 50 µM [1] [%] | other results
1 | O=c1[nH]c(-c2ccc(O)c(O)c2)nc2sc3c(c12)CCCCCC3 [Compound 30] | > 60 | 
2 | O=c1[nH]c(-c2ccc(O)c(O)c2)nc2sc3c(c12)CCCC3 [Compound 28] | > 60 | protection from HIV infection ([2]; HIV-1RF in CEM-SS cells): failed to elicit protection from HIV infection
3 | CCCCc1c(C)sc2nc(-c3ccc(O)c(O)c3)[nH]c(=O)c12 [Compound 25] | > 60 | 
4 | CCCc1c(C)sc2nc(-c3ccc(O)c(O)c3)[nH]c(=O)c12 [Compound 24] |  | selectivity ratio ([2]; human, sr, selectivity ratio, i.e., CC50/EC50, CC50/EC50): ~6
5 | Cc1sc2nc(-c3ccc(O)c(O)c3)[nH]c(=O)c2c1C [Compound 9] |  | sensitivity of the entire panel of p51 thumb α-helix I variants [3]: uniformly sensitive
